Active and inactive are the calls of the source. No cut-off for these calls is given here.
What was measured:
Priestia megaterium [1] = experiment: Antibacterial activity against Bacillus megaterium ATCC 14581 by microdilution susceptibility assay in presence of 75 mM of sodium chloride; format: functional
In short: (§1)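 Microdilution susceptibility assay in 10 mM sodium phosphate buffer, pH 7.4, with NaCl at 0, 75, 150 or 200 mM. Activity is expressed relative to the activity in buffer without NaCl, which is set to 1. Values are means with standard deviations of two independent experiments, each run in duplicate.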

Escherichia coli [2] = experiment: Antibacterial activity against Escherichia coli DH5alpha by microdilution susceptibility assay in presence of 200 mM of sodium chloride; format: functional, organism-based; conditions: DH5[alpha]
In short: (§2)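 Microdilution susceptibility assay in 10 mM sodium phosphate pH 7.4 with 0, 75, 150 or 200 mM NaCl. Activity relative to 0 mM NaCl (set to 1). Mean with standard deviation of two independent experiments, each in duplicate.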

Klebsiella pneumoniae [3] = experiment: Antibacterial activity against vancomycin-resistant ESBL-producing Klebsiella pneumoniae GF1 after 2 hrs; format: functional
Klebsiella pneumoniae [4] = experiment: Antibacterial activity against vancomycin-resistant ESBL-producing Klebsiella pneumoniae ATCC 700603 after 2 hrs; format: functional
Staphylococcus aureus [5] = experiment: Antibacterial activity against methicillin-resistant Staphylococcus aureus 344 after 2 hrs; format: functional
Enterococcus faecium [6] = experiment: Antibacterial activity against vancomycin-resistant Enterococcus faecium 354 after 2 hrs
Staphylococcus aureus [7] = experiment: Antibacterial activity against Staphylococcus aureus ATCC 12600 by microdilution susceptibility assay in presence of 200 mM of sodium chloride; format: functional, organism-based; in short: as §2
Staphylococcus aureus [8] = experiment: Antibacterial activity against methicillin-resistant Staphylococcus aureus 358 after 2 hrs; format: functional
Staphylococcus aureus [9] = experiment: Antibacterial activity against methicillin-resistant Staphylococcus aureus after 2 hrs
Escherichia coli [10] = experiment: Antibacterial activity against vancomycin-resistant ESBL-producing Escherichia coli E4 after 2 hrs; format: functional
Enterococcus faecium [11] = experiment: Antibacterial activity against vancomycin-resistant Enterococcus faecium 356 after 2 hrs
Escherichia coli [12] = experiment: Antibacterial activity against Escherichia coli DH5alpha after 2 hrs; format: functional, DH5[alpha]
Enterococcus faecium [13] = experiment: Antibacterial activity against vancomycin-resistant Enterococcus faecium G70 after 2 hrs
Staphylococcus aureus [14] = experiment: Antibacterial activity against methicillin-resistant Staphylococcus aureus ATCC 33393 after 2 hrs; format: functional
Escherichia coli [15] = experiment: Antibacterial activity against vancomycin-resistant ESBL-producing Escherichia coli E9 after 2 hrs; format: functional
Staphylococcus aureus [16] = experiment: Antibacterial activity against Staphylococcus aureus ATCC 12600 assessed as destruction and detachment of peripheral cell wall at 410 uM after 1.5 hrs by transmission electron microscopy; format: functional, organism-based
In short: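 S. aureus grown to OD₆₀₀ 0.1, washed twice in 10 mM sodium phosphate pH 7.4 with 1% tryptic soy broth, concentrated to OD₆₀₀ 3.0 (~10⁸ bacteria/ml). Incubated with peptide at 41 or 410 μM for 1.5 h at 37°C with rocking; solvent-only control. CFU plated as growth check. Rest fixed 2 h 1:1 with 10% glutaraldehyde, examined by transmission electron microscopy.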

[17] = Toxicity in human RBC assessed as hemolysis at 250 uM after 1 hr; format: cell-based; conditions: erythrocyte
In short: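 Human red blood cells were exposed to peptide serially diluted twofold from 250 μM in 50 mM sodium phosphate-150 mM NaCl, pH 7.4, for 1 h. Distilled water gave maximal lysis; buffer with peptide solvent gave spontaneous lysis. Absorbance of diluted supernatants was read at 405 nm. Values are means of two independent experiments, each in duplicate.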

Priestia megaterium [18] = experiment: Antibacterial activity against Bacillus megaterium ATCC 14581 after 2 hrs; format: functional
Enterococcus faecium [19] = experiment: Antibacterial activity against vancomycin-resistant Enterococcus faecium G71 after 2 hrs
Escherichia coli [20] = experiment: Antibacterial activity against Escherichia coli DH5alpha by microdilution susceptibility assay in presence of 75 mM of sodium chloride; format: functional, DH5[alpha]; in short: as §1
Staphylococcus aureus [21] = experiment: Antibacterial activity against Staphylococcus aureus ATCC 12600 by microdilution susceptibility assay in presence of 75 mM of sodium chloride; format: functional; in short: as §1
Enterococcus faecalis = experiment: Antibacterial activity against vancomycin-resistant Enterococcus faecalis ATCC 51299 after 2 hrs; format: functional
Priestia megaterium [22] = experiment: Antibacterial activity against Bacillus megaterium ATCC 14581 by microdilution susceptibility assay in presence of 200 mM of sodium chloride; format: functional, organism-based; in short: as §2
Staphylococcus aureus [23] = experiment: Antibacterial activity against Staphylococcus aureus ATCC 12600 after 2 hrs; format: functional
Staphylococcus aureus [24] = experiment: Antibacterial activity against methicillin-resistant Staphylococcus aureus ATCC 43300 after 2 hrs; format: functional
Klebsiella pneumoniae [25] = experiment: Antibacterial activity against vancomycin-resistant ESBL-producing Klebsiella pneumoniae GF7 after 2 hrs; format: functional

## H-KPWRFRRAIRRVRWRKVAPYIPFVVKTVGKK-OH
Priestia megaterium [1]
  fold change (FC): 4
Escherichia coli [2]
  Activity: Active
Klebsiella pneumoniae [3]
  LD90: 0.2 µM
Klebsiella pneumoniae [3]; Klebsiella pneumoniae, GF1, 2 h
  MBC: 0.4 µM
Klebsiella pneumoniae [4]
  LD90: 0.2 µM
Klebsiella pneumoniae [4]; Klebsiella pneumoniae, ATCC 700603, 2 h
  MBC: 0.8 µM
Staphylococcus aureus [5]
  LD90: 0.2 µM
Staphylococcus aureus [5]; Staphylococcus aureus, 344, 2 h
  MBC: 0.8 µM
Enterococcus faecium [6]
  LD90: 0.2 µM
Enterococcus faecium [6]; Enterococcus faecium, 354, 2 h
  MBC: 0.4 µM
Staphylococcus aureus [7]
  Activity: Active
Staphylococcus aureus [8]
  LD90: 0.2 µM
Staphylococcus aureus [8]; Staphylococcus aureus, 358, 2 h
  MBC: 0.4 µM
Staphylococcus aureus [9]
  LD90: 0.2 µM
Staphylococcus aureus [9]; Staphylococcus aureus, 2 h
  MBC: 0.8 µM
Escherichia coli [10]
  LD90: 0.1 µM
Escherichia coli [10]; Escherichia coli, E4, 2 h
  MBC: 0.4 µM
Enterococcus faecium [11]
  LD90: 0.2 µM
Enterococcus faecium [11]; Enterococcus faecium, 356, 2 h
  MBC: 0.8 µM
Escherichia coli [12]
  LD90: 0.1 µM
Escherichia coli [12]; Escherichia coli, DH5[alpha], 2 h
  MBC: 0.2 µM
Enterococcus faecium [13]
  LD90: 0.2 µM
Enterococcus faecium [13]; Enterococcus faecium, G70, 2 h
  MBC: 0.4 µM
Staphylococcus aureus [14]
  LD90: 0.2 µM
Staphylococcus aureus [14]; Staphylococcus aureus, ATCC 33393, 2 h
  MBC: 0.4 µM
Escherichia coli [15]
  LD90: 0.05 µM
Escherichia coli [15]; Escherichia coli, E9, 2 h
  MBC: 0.2 µM
Staphylococcus aureus [16]
  Activity: Active
[17]
  Activity: Non-toxic
Priestia megaterium [18]
  LD90: 0.01 µM
Priestia megaterium [18]; Priestia megaterium, ATCC 14581, 2 h
  MBC: 0.1 µM
Enterococcus faecium [19]
  LD90: 0.2 µM
Enterococcus faecium [19]; Enterococcus faecium, G71, 2 h
  MBC: 0.4 µM
Escherichia coli [20]
  fold change (FC): 2
Staphylococcus aureus [21]
  fold change (FC): 4
Enterococcus faecalis
  LD90: 0.8 µM
Enterococcus faecalis; Enterococcus faecalis, ATCC 51299, 2 h
  MBC: 1.6 µM
Priestia megaterium [22]
  Activity: Active
Staphylococcus aureus [23]
  LD90: 0.05 µM
Staphylococcus aureus [23]; Staphylococcus aureus, ATCC 12600, 2 h
  MBC: 0.4 µM
Staphylococcus aureus [24]
  LD90: 0.2 µM
Staphylococcus aureus [24]; Staphylococcus aureus, ATCC 43300, 2 h
  MBC: 0.4 µM
Klebsiella pneumoniae [25]
  LD90: 0.2 µM
Klebsiella pneumoniae [25]; Klebsiella pneumoniae, GF7, 2 h
  MBC: 0.4 µM

— ChEMBL document CHEMBL1649280, “Activity of the novel peptide arminin against multiresistant human pathogens shows the considerable potential of phylogenetically ancient organisms as drug sources” (Antimicrob Agents Chemother, 2009)
